Data set [1] concerns Murine leukemia virus. Kind of data set: Antiviral activity against Murine leukemia virus pseudoparticle infected in human Huh7.5.1 cells at 3.2 uM after 4 hrs by luciferase reporter gene assay. Conditions: Huh-7, 4 h. The class given is functional. The gist of the method: (§1)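 Huh7.5.1 cells seeded at 10^4 cells/well, cultured overnight, then infected for 4 h with pseudoparticles (HCVpp GT 1a or 1b, MLVpp, VSV-Gpp) while compound was present. Cells were washed and cultured 48 h, then a luciferase read-out was taken. Values are expressed as % of DMSO control. Cyclosporin A 10 μM and bafilomycin A1 10 nM were run in parallel.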
(In general: A reporter such as luciferase makes a cellular process visible.)

Data set [2] deals with Liver microsome. In words: Metabolic stability in human liver microsomes assessed as half life by LC-MS/MS analysis in presence of NADPH. (Microsomes from liver hold many membrane-bound enzymes, among them those of drug oxidation.)
For data set [3], the system named is Liver microsome. In words: Metabolic stability in rat liver microsomes assessed as half life by LC-MS/MS analysis in presence of NADPH.
Data set [4] concerns Hepatitis C virus. Kind of data set: Antiviral activity against single rounded infectious HCV infected in human Huh7.5.1 cells assessed as viral level at 3.2 uM after 48 hrs by luciferase reporter gene assay. It counts as functional, Hepacivirus hominis. To be noted: Huh-7, 48 h. The gist of the method:
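Huh7.5.1 cells (10^4 cells/well, overnight) were infected with single-round infectious HCV (HCVsc) in the presence of compound. Viral level was measured by luciferase after 48 h and expressed as % of DMSO control. The assay reports inhibition of early stages before assembly.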

The subject of data set [5] is Hepatitis C virus. Kind of data set: Antiviral activity against HCV genotype 1b pseudoparticle infected in human Huh7.5.1 cells assessed as inhibition of virus entry at 3.2 uM after 4 hrs by luciferase reporter gene assay. The class given is functional, Hepacivirus hominis. To be noted: Huh-7, 4 h. The method in brief:
as §1

The nature of data set [6]: Metabolic stability in mouse liver microsomes assessed as half life by LC-MS/MS analysis in presence of NADPH.
Data set [7] relates to Hepatitis C virus. In words: Antiviral activity against HCV genotype 2a assessed as inhibition of RNA replication at 3.2 uM by cell-based replicon assay. It counts as functional, Hepacivirus hominis. The method in brief:
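GT 2a subgenomic HCV replicon cells were seeded at 10^4 cells/well and incubated overnight. They were then exposed to compound for 48 h, and replication was read by luciferase activity. Results are given as % of DMSO control.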

Data set [8] in a line: in vitro. To be noted: human, Huh7.5.1 cells and HepG2 cells.
Data set [9] concerns HepG2. In words: Cytotoxicity against human HepG2 cells assessed as ATP level by luminescence analysis.
The test system of data set [10] is Hepatocyte. Conditions: human, hepatocytes.
The subject of data set [11] is Hepatitis C virus. In words: Antiviral activity against HCV genotype 1a pseudoparticle infected in human Huh7.5.1 cells assessed as inhibition of virus entry at 3.2 uM after 4 hrs by luciferase reporter gene assay. It counts as functional, Hepacivirus hominis. To be noted: subtype 1a, Huh-7, 4 h. The method in brief: as §1
The subject of data set [12] is Vesicular stomatitis virus. In words: Antiviral activity against Vesicular stomatitis virus G pseudoparticle infected in human Huh7.5.1 cells at 3.2 uM after 4 hrs by luciferase reporter gene assay. The class given is functional. Conditions: Huh-7, 4 h. The gist of the method: as §1
Data set [13] can be described thus: Solubility of compound in phosphate buffer at pH 7.4.
A short description of data set [14]: Cytotoxicity against human Huh7.5.1 cells assessed as ATP level by luminescence analysis. Conditions: huh-7.
The target in data set [15] is histamine H1 receptor (Homo sapiens, UniProt P35367). In words: in vitro. Conditions: PathHunter cells.
histamine H1 receptor, sequence (P35367 whole entry): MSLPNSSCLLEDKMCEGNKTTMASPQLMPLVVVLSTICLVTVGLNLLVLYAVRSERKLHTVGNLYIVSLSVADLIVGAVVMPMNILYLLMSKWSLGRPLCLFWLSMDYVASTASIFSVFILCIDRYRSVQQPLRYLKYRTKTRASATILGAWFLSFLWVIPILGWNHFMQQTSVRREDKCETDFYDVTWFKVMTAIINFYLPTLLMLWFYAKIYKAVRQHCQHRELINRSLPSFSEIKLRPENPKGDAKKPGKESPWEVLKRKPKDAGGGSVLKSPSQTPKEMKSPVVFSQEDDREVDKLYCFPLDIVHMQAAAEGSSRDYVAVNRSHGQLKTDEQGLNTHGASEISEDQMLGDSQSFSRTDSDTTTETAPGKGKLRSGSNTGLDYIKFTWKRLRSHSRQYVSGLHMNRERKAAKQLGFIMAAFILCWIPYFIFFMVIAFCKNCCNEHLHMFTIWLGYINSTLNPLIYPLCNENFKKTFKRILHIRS
In data set [16] the test system is Hepatitis C virus. Kind of data set: microbe, parasite or virus in culture. The class given is functional, Hepacivirus hominis. To be noted: Huh-7, 48 h.
Data set [17] concerns Hepatitis C virus. In words: microbe, parasite or virus in culture. The class given is functional, organism-based, Hepacivirus hominis. To be noted: JFH-1, Huh-7.5.1, 48 h.

This is an account of results in ChEMBL document CHEMBL3769315 (J Med Chem, 2016).

In brackets after ≈: the same amount, converted by molar mass.

In general, inhibition refers to the relative decrease from the control value, in per cent. The term solubility (kinetic) denotes the concentration staying in solution when a stock, usually in DMSO, is diluted into the medium. A word on the EC50: it is the concentration needed to bring the measured effect to its halfway point. Low readings indicate greater potency, high ones weaker potency. As for `NCCOCCN1CCN(C(c2ccccc2)c2ccc(Cl)cc2)CC1` (racemic), the inhibition at 3.2 µM in [1] was found to be 107%; in [4], 6.9%; in data set [5] it was 37.2%; in data set [7], 149%; in data set [11], 19.4%; in data set [12], 93.1%. The t1/2 in data set [2] is 26.3 min; in data set [3], 12.2 min; in data set [6], 25 min. The selectivity ratio in data set [8] is less than 1.8. Besides, the CC50 in [9] turned out to be 6.17 µM; in data set [10], 8.98 µM; in data set [14], 8.18 µM. For the same compound, the solubility (kinetic) in data set [13] is 44.3 µg/mL (≈ 118 µM). In addition, in data set [15], the inhibition at 2 h, 0.01 µM amounted to 21.5%. For the same compound, the inhibition at 10 µM in data set [16] turned out to be 6.9%. In data set [17], a half-maximal response (EC50) required 0.0072 µM.
